Assay outcomes from PubChem.
UCH37 DUB inh: inhibitors of human UCH37 deubiquitinase, primary screen, biochemical, Ub-AMC cleavage, fluorescence; Ubiquitin carboxyl-terminal hydrolase isozyme L5 (Homo sapiens), Q9Y5K5; inhibition, % (test concentration not listed); hit rate 0.33% among 330,000; AID 588478, 2011; purified proteasome/UCH37;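 active means mean inhibition over replicate wells above about 20%, limit read from the data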
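Material: Human UCH37 enzyme supplied as purified proteasome complex | Schedule: 30 min compound-proteasome preincubation then 25 min substrate reaction, room temperature | Detection: AMC fluorescence from Ub-AMC cleavage, excitation 355 nm, emission 460 nm | Benchmarks: Wells without proteasome as full block, compound-free enzyme plus substrate as uninhibited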
TbMetRS inhib: T. brucei MetRS inhibitors, primary screen, biochemical, luminescence. methionyl-tRNA synthetase (Trypanosoma brucei brucei). purified T. brucei MetRS, ATP depletion, Kinase-Glo luminescence. inhibition, % at 11.9 µM. hit rate 0.4% among 360,000;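 active means inhibition above a per-plate cutoff of the control wells' mean inhibition plus 3 SD, cut at about 5.5% in these data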
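assay system = parasite MetRS enzyme | timing = 15 min preincubation, 2 h reaction, all 25 °C | evaluation = percent inhibition relative to median high and low control wells | medium = HEPES buffer containing pyrophosphatase, BSA, spermine, DTT | compound = single dose, 11.9 µM final nominal, 0.9% final DMSO | detection = Kinase-Glo luminescence, ATP depletion format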
Rin1 Abl inh: inhibitors of Rin1-Abl protein binding, primary screen, biochemical, TR-FRET; Tyrosine-protein kinase ABL1 (Homo sapiens) + Ras and Rab interactor 1 (Homo sapiens), …; inhibition, % at 7.35 µM; hit rate 0.4% among 360,000; in the data active means inhibition above about 5%, passing the limit was not always enough
ATG4B inh: ATG4B protease inhibitors, primary screen, biochemical, fluorescence, uHTS; inhibition, % at 8.33 µM; hit rate 0.51% among 340,000; ATG4B cleavage of LC3-PLA2, NBD-HPC fluorescence, 1 h; in the data active means inhibition above about 40%
UCH37 confirm: retest of human UCH37 deubiquitinase inhibitors, confirmation, biochemical, Ub-AMC cleavage rate, fluorescence; shares compounds with UCH37 DUB inh; Proteasome-bound UCH37; inhibition, % at 20 µM; hit rate 27% among 480; AID 624100, 2012;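 active means average inhibition over replicates above about 50%, so the earlier screening hit is confirmed, limit read from the data; inactive means the rest, counted as false positives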;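 further: based on cleavage rate fitted by regression over a 30 min kinetic read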
Hits are given with their value; i = inactive; nt = no result shown; ! = a repeat was not active. Hits are enriched below; roughly 1.4% of the tested compounds scored in any of these assays.

SMILES | UCH37 DUB inh | TbMetRS inhib | Rin1 Abl inh | ATG4B inh | UCH37 confirm
N#Cc1cn(-c2ccccc2)nc1C(=O)c1ccccc1 | 36.5 | i | i | i | i
O=C1C=C(Nc2ccccc2)c2ccccc2C1=O | 65.0 | i | i | i | i
COc1cc(C(=S)N2CCCC2)ccc1OCC(N)=O | i | i | i | i | nt
c1ccc(-c2nnc(SCc3nc4ccccc4[nH]3)n2Cc2ccco2)cc1 | i | i | i | i | nt
CCCN1C=CC(=CC=C(C#N)C#N)C=C1 | 38.2 | i | i | i | i
O=C1C=C(N(CCO)Cc2ccccc2)c2ccccc2C1=O | 91.6 | i | i | i | 111.4
CC(=O)N1c2ccc(S(=O)(=O)NCCC(=O)NCc3ccc(F)cc3)cc2CC1C (stereo not given) | i | i | i | i | nt
CCOC(=O)c1c(N2C(=O)C3CC(C)=C(C)CC3C2=O)sc(C)c1C (stereo not given) | 43.1 | i | i | i | 63.9
Nc1nc2ccc(Br)cc2o1 | i | i | i | i | nt
Cc1ccc(N=Nc2c(O)[nH]c3ccc(F)cc23)cc1 | i | i | i | i | nt
CC(NC(=O)COC(=O)c1ccc([N+](=O)[O-])o1)c1ccccc1 (stereo not given) | 25.9 | i | i | i | i
Cc1c(N=C2C=CC(=O)c3ccccc32)c(=O)n(-c2ccccc2)n1C | 60.8 | i | i | i | i
CCOc1ccc(CNC(=S)NN=Cc2ccncc2)cc1 | 43.8 | nt | nt | nt | i
CCn1c(SCC(=O)Nc2cccc(OC)c2)nc2ccccc2c1=O | i | i | i | i | nt
CC(C)(C)C1COc2ccccc2N1C(=O)c1cccc(Cl)c1 (stereo not given) | i | i | i | i | nt
COc1ccc(OC)c(C2/C(=C(/O)c3cnn(-c4ccccc4)c3C)C(=O)C(=O)N2CCN(C)C)c1 (stereo not given) | 34.6 | i | i | i | i
C=CCN1C=CC(=CC=C(C#N)C#N)C=C1 | 28.8 | i | i | i | i
CN1CCC/C1=C/C=C1\SC(=S)NC1=O | 35.3 | i | i | i | i
CCN1C(=O)C2(C(C(=O)c3ccc(C)o3)=C(O)C(=O)N2CCCN2CCOCC2)c2ccccc21 (stereo not given) | 46.4 | i | i | i | i
CCc1ccc(N2C(=O)CN(Cc3ccc(OC)c(OC)c3)C2=S)cc1 | i | i | i | i | nt
Cn1c(Cc2nc3ccccc3n2C)nc2ccccc21 | 41.9 | i | i | i | i
CSCC[C@H](NC(=O)c1cccc([N+](=O)[O-])c1C)c1nc2ccccc2[nH]1 | i | i | i | i | nt
Cc1ccc(C(=O)NNc2cc(N3CCCC3)nc(N3CCCC3)n2)cc1 | 49.3 | nt | nt | i | 50.1
O=C(CSc1nc2ccccc2c(=O)n1-c1ccccc1)c1cccc([N+](=O)[O-])c1 | i | i | i | i | nt
Cc1cc(C)cc(-n2ncc3c2CCCC3NC(=O)C2CCC2)c1 (stereo not given) | i | i | i | i | nt
SMILES | UCH37 DUB inh | TbMetRS inhib | Rin1 Abl inh | ATG4B inh | UCH37 confirm
CCc1cccc(NC(=O)c2cccc3c2C(=O)N(CC2CCCO2)C3)c1 (stereo not given) | i | i | i | i | nt
CN(C)c1ccccc1C(=O)N1CCCC(Nc2ccc(F)cc2)C1 (stereo not given) | i | i | i | i | nt
CCOC(=O)c1cccc(NC(=O)c2ccco2)c1 | i | i | i | i | nt
Cc1ccccc1C(=O)N1CCN(c2ccc(NC(=O)CSc3ccc(Cl)cc3)cc2)CC1 | i | i | i | i | nt
CCOC(=O)C1=CC[C@@H](c2ccccc2Cl)N(S(=O)(=O)c2ccc(C)cc2)[C@H]1C(=O)OCC | 38.0 | i | i | i | i
CCCCNC1=CC(=O)C(=O)c2ccccc21 | 49.0 | i | i | i | i
CCCc1nc(SCC(=O)NC2CC2)c2c(C)c(C)sc2n1 | i | i | i | i | nt
C=Cc1c(C)c2cc3[nH]c(cc4nc(cc5nc(cc1[nH]2)C(C)=C5CCC(=O)O)C(CCC(=O)O)=C4C)c(C)c3C=C | 46.8! | i | i | 48.2! | 99.9
O=C(COC(=O)c1ccc(Cl)nc1)Nc1ccc2c(c1)OCO2 | i | i | i | i | nt
Cc1sc2nc(C3CC3)nc(SCC(=O)N3CCc4ccccc4C3)c2c1C | i | i | i | i | nt
C(C#CCCCCCCCCC[n+]1ccccc1)#CCCCCCCCCC[n+]1ccccc1 | 33.7 | i | i | i | 68.8
CCOC(=O)c1c(N2C(=O)CC(Sc3ccccc3C(=O)O)C2=O)sc(C)c1C (stereo not given) | i | i | i | i | nt
N#CC(=NNc1ccc([N+](=O)[O-])cc1)C(N)=S | 29.0 | nt | nt | nt | i
Cc1[nH]n(-c2ccccc2)c(=O)c1C(C[N+](=O)[O-])c1ccccc1Cl (stereo not given) | 30.0 | i | i | i | i
N#CC1=C(N)NC(SCC(=O)Nc2ccccc2)=C(C#N)C12CCCC2 | 37.5 | i | i | i | i
Cc1cc2nc(/C(C#N)=C\c3ccc(-c4ccccc4C(=O)O)o3)[nH]c2cc1C | i | i | i | i | nt
C[N+]1(C)CCC(=C2c3ccccc3CC(=O)c3sccc32)CC1 | 75.4 | i | i | i | i
Cc1ccnc(NS(=O)(=O)c2ccc(-n3cccn3)cc2)c1 | i | i | i | i | nt
CC(=O)Nc1ccc(S(=O)(=O)/N=C2\C(=O)c3ccccc3C([O-])=C2n2cc[n+](-c3ccccn3)c2)cc1 | 56.5 | i | i | i | 58.3
CC(C)NC(=O)/C(C#N)=C/c1ccc(N(C)C)o1 | 32.4 | i | i | i | i
C[C@@H]1NC(=O)[C@H](CCC(N)=O)NC(=O)c2cc([N+](=O)[O-])cc(I)c2NCC[C@@H](C(N)=O)NC1=O | 50.4 | nt | nt | i | i
Cc1ccc(C(=O)C2=C(O)C(=O)N(CCCN3CCOCC3)C23C(=O)N(C)c2ccccc23)o1 (stereo not given) | i | i | i | i | nt
O=C1C=C(Nc2ccccc2C(=O)O)c2ccccc2C1=O | 82.2 | i | i | i | 93.3
O=C1C(Cl)=C(Nc2ccc3cn[nH]c3c2)C(=O)c2ccccc21 | 46.1 | i | i | i | i
O=[N+]([O-])c1ccccc1S(=O)(=O)Nc1ncccn1 | i | i | i | i | nt
CC1CCCC(NC(=O)COC(=O)c2ccc([N+](=O)[O-])s2)C1C (stereo not given) | 77.9 | i | i | i | 84.8
NC(=O)CC(NC(=O)Cc1ccc(Cl)cc1)c1ccc(NCCc2ccccc2F)c([N+](=O)[O-])c1 (stereo not given) | 47.8 | i | i | i | i
Cc1c(Cl)cccc1NC(=S)NCCc1ccc(S(N)(=O)=O)cc1 | i | i | i | i | nt
C=C(c1ccccc1)c1ccccc1N | 39.7 | i | i | i | i
Cc1ccc(CN2CCCN(Cc3c(F)cccc3Cl)S2(=O)=O)cc1 | i | i | i | i | nt
